The results in this text go back to ChEMBL document CHEMBL1133117, “S-Acyl-2-thioethyl aryl phosphotriester derivatives as mononucleotide prodrugs” (J Med Chem, 2000).

Data set [1] can be described thus: Partition coefficient (logP). Particulars: octanol/water. The format is physicochemical. The gist of the method:
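Apparent partition coefficient (log Papp) measured as distribution between 1-octanol and potassium phosphate buffer (0.02 M, pH 7.2) by an adapted shake-flask method.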

The test system of data set [2] is CCRF-CEM. Description: Tested for cytotoxic concentration in CEM/TK- cell culture. The format is functional. The settings on record: Homo sapiens. Summed up: (§1)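 Viability of uninfected CEM-SS, MT-4 or CEM/TK− cells measured. CC50 is the concentration that reduces viability by 50%. Values are averages of at least three separate experiments, with variation below ±10%.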

In data set [3] the test system is CCRF-CEM. Description: Tested for anti-HIV -1 Activity in CEM/TK- cell culture. The format is functional, cell-based. Particulars: Homo sapiens. The gist of the method:
(§2)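 HIV-1 replication assayed in human T4 lymphoblastoid CEM-SS or MT-4 cells, or thymidine kinase-deficient CEM (CEM/TK−) cells. EC50 is the concentration that inhibits HIV-1 replication by 50%. Values are averages of at least three separate experiments, with variation below ±10%.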

Data set [4] has as its system CCRF-CEM. Description: Tested for cytotoxic concentration in CEM-SS cell culture. The format is functional. The settings on record: Homo sapiens. The gist of the method:
as §1

Data set [5] concerns CCRF-CEM. Description: Tested for anti-HIV -1 Activity in CEM-SS cell culture. The format is functional, cell-based. The settings on record: Homo sapiens. Summed up:
as §2

Data set [6] relates to MT4. Description: Tested for cytotoxic concentration in MT-4 cell culture. The format is functional. The settings on record: Homo sapiens. The gist of the method:
as §1

For data set [7], the system named is MT4. Description: Tested for anti-HIV -1 Activity in MT-4 cell culture. The settings on record: Homo sapiens. The format is functional, cell-based. The gist of the method:
as §2

In data set [8] the test system is CCRF-CEM. Description: Tested for cytotoxic activity in CEM/TK- cell culture. Particulars: Homo sapiens. The format is functional. Summed up:
as §1

The subject of data set [9] is CCRF-CEM. Description: Tested for anti-HIV -1 activity in CEM/TK- cell culture. The settings on record: Homo sapiens. The format is functional, cell-based. The gist of the method: as §2
Data set [10] has as its system CCRF-CEM. Description: Tested for cytotoxic activity in CEM-SS cell culture. The format is functional. The settings on record: Homo sapiens. The gist of the method: as §1
In data set [11] the test system is CCRF-CEM. Description: Tested for anti-HIV -1 activity in CEM-SS cell culture. The format is functional, cell-based. The settings on record: Homo sapiens. The gist of the method: as §2
The test system of data set [12] is MT4. Description: Tested for cytotoxic activity in MT-4 cell culture. The format is functional. The settings on record: Homo sapiens. Summed up:
as §1

Data set [13] has as its system MT4. Description: Tested for anti-HIV -1 activity in MT-4 cell culture. Particulars: Homo sapiens. The format is functional, cell-based. Summed up: as §2
Data set [14] has as its system CCRF-CEM. Description: Tested for cytotoxic concentration in CEM/TK- cell culture,(Human). The format is functional. Summed up: as §1
For data set [15], the system named is CCRF-CEM. Description: Tested for anti-HIV -1 Activity in CEM/TK- cell culture,(Human). The format is functional, cell-based. The gist of the method: as §2
Data set [16] concerns CCRF-CEM. Description: Tested for cytotoxic concentration in CEM-SS cell culture,(Human). The format is functional. Summed up: as §1
The subject of data set [17] is CCRF-CEM. Description: Tested for anti-HIV -1 Activity in CEM-SS cell culture,(Human). The format is functional, cell-based. Summed up:
as §2

The subject of data set [18] is MT4. Description: Tested for cytotoxic concentration in MT-4 cell culture,(Human). The format is functional. Summed up:
as §1

Data set [19] relates to MT4. Description: Tested for anti-HIV -1 Activity in MT-4 cell culture,(Human). The format is functional, cell-based. Summed up: as §2

Consider `COC(=O)[C@H](Cc1ccc(OP(=O)(OCCSC(=O)C(C)(C)C)OCC2OC(n3cc(C)c(=O)[nH]c3=O)CC2N=[N+]=[N-])cc1)NC(=O)OC(C)(C)C` (some centres undefined), for which the logP in data set [1] (read-out: logP) is 3.48. In addition, the CC50 with CCRF-CEM [2], with CCRF-CEM [4] and with MT4 [6] was greater than 10000 nM in each case. Besides, the EC50 with CCRF-CEM [3] came out at 2300 nM; in the data set with CCRF-CEM [5] it was 1 nM; in the data set on MT4 [7], 33 nM.

With `Cc1cn(C2CC(N=[N+]=[N-])C(COP(=O)(OCCSC(=O)C(C)(C)C)OCCSC(=O)C(C)(C)C)O2)c(=O)[nH]c1=O` (centres undefined), the logP in [1] (read-out: logP) turned out to be 3.73. The CC50 with CCRF-CEM [2], in the data set with CCRF-CEM [4] and in the data set with MT4 [6] was greater than 10000 nM throughout. Besides, the EC50 in the data set with CCRF-CEM [3] amounted to 450 nM; in the data set with CCRF-CEM [5], 15 nM.

As to `Cc1cn(C2CC(N=[N+]=[N-])C(COP(=O)(OCCSC(=O)C(C)(C)C)Oc3ccc(C[C@H](N)C(=O)OC(C)(C)C)cc3)O2)c(=O)[nH]c1=O` (some centres undefined), the logP in data set [1] (read-out: logP) turned out to be 2.9. The CC50 with CCRF-CEM [2], in the data set on CCRF-CEM [4] and in the data set with MT4 [6] was greater than 10000 nM each time. For the same compound, the EC50 was determined as 2700 nM in the data set with CCRF-CEM [3], 4 nM in the data set with CCRF-CEM [5] and 42 nM with MT4 [7].

In data set [1], `COC(=O)[C@@H](N)Cc1ccc(OP(=O)(OCCSC(=O)C(C)(C)C)OCC2OC(n3cc(C)c(=O)[nH]c3=O)CC2N=[N+]=[N-])cc1` (some centres undefined) returned a logP of 2.25. The CC50 is greater than 100000 nM in the data set on CCRF-CEM [8], greater than 100000 nM with CCRF-CEM [10] and greater than 10000 nM in the data set with MT4 [12]. Besides, the EC50 with CCRF-CEM [9] was 1800 nM; in the data set with CCRF-CEM [11], 2 nM; in the data set with MT4 [13], 37 nM.

On to `Cc1cn(C2CC(N=[N+]=[N-])C(COP(=O)(OCCSC(=O)C(C)(C)C)Oc3ccc(C[C@H](NC(=O)OC(C)(C)C)C(=O)OC(C)(C)C)cc3)O2)c(=O)[nH]c1=O` (some centres undefined), for which, in data set [1] (read-out: logP), the logP came out at 4.29. For the same compound, the CC50 with CCRF-CEM [2], in the data set on CCRF-CEM [4] and with MT4 [6] was greater than 1000 nM each time. The EC50 with CCRF-CEM [3] worked out at 900 nM; in the data set on CCRF-CEM [5], 34 nM; in the data set with MT4 [7], 250 nM.

In the case of `Cc1cn(C2CC(N=[N+]=[N-])C(COP(=O)(OCCSC(=O)C(C)(C)C)Oc3ccc(C[C@H](N)C(=O)O)cc3)O2)c(=O)[nH]c1=O` (some centres undefined), in [1] (read-out: logP), the logP is 0.24. In addition, the results for the CC50 in the data set on CCRF-CEM [14], in the data set with CCRF-CEM [16] and with MT4 [18] were greater than 100000 nM, greater than 100000 nM and greater than 10000 nM, respectively. Further, the EC50 was 29000 nM in the data set on CCRF-CEM [15], 6 nM with CCRF-CEM [17] and 75 nM in the data set on MT4 [19].

Take `Cc1cn([C@H]2C[C@H](N=[N+]=[N-])[C@@H](COP(=O)(OCCSC(=O)C(C)(C)C)Oc3ccccc3)O2)c(=O)[nH]c1=O` (some centres undefined): the logP in [1] is given as 3.46. Besides, the CC50 in the data set on CCRF-CEM [14] and in the data set on MT4 [18] was greater than 10000 nM in each case. The EC50 stood at 3500 nM in the data set with CCRF-CEM [15], 2 nM in the data set on CCRF-CEM [17] and 70 nM with MT4 [19].

For the compound `Cc1cn([C@H]2C[C@H](N=[N+]=[N-])[C@@H](CO)O2)c(=O)[nH]c1=O` [ZIDOVUDINE], the logP in data set [1] (read-out: logP) was determined as 0.06. The results for the CC50 in the data set on CCRF-CEM [2], in the data set on CCRF-CEM [4] and with MT4 [6] were greater than 100000 nM, greater than 1000 nM and greater than 1000 nM, respectively. Moreover, the EC50 is greater than 100000 nM in the data set on CCRF-CEM [3], 3 nM in the data set on CCRF-CEM [5] and 15 nM in the data set on MT4 [7].
